These results are taken from ChEMBL document CHEMBL1128460, “Design, synthesis, and structure-activity relationships of a new series of alpha-adrenergic agonists: spiro[(1,3-diazacyclopent-1-ene)-5,2'-(1',2',3',4'- tetrahydronaphthalene)]” (J Med Chem, 1995).

For assay [1], the target named is T1, Adrenergic receptor alpha (Rattus norvegicus) (UniProt P15823+P23944+P43140+P22086+P19328+P22909). Kind of assay: Alpha adrenergic activity was evaluated as concentration (iv) which increases the arterial pressure by 20 mmHg in the pithed rat. It counts as functional, organism-based. The settings on record: Artery.
A short description of assay [2]: Ratio of C20 obtained in the absence or presence of [C20 (1 mg of yohimbine.) / C20 (control)]. It is filed as functional. The method in brief:
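Pithed rat arterial pressure assay with tertatolol (100 mg/kg) pretreatment, then yohimbine (1 mg/kg) 10 min later. Cumulative iv agonist doses given at 20 s intervals after a further 10 min, C20 (+20 mmHg dose) obtained. Ratio expressed as C20(yohimbine)/C20(control); 3–6 determinations.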

Assay [3] is filed under the species Canis familiaris. The experiment in a line: Maximal contractile response obtained with the agonist (expressed as a percentage of the maximal contraction to phenylephrine in the dog femoral artery). It is filed as functional, Canis lupus familiaris. The method in brief: (§1)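 Vessel segments from mongrel dogs (15–25 kg) anesthetized with pentobarbital (30 mg/kg iv), mounted for isometric tension in physiological saline. Equilibrated 90 min with bath changes every 30 min, rauwolscine (10^-7 M) present throughout. Primed with KCl (100 mM), then phenylephrine (1 µM). Agonist concentration–response curves run at half-log steps, giving EC50 (µM) and Emax as % of phenylephrine maximum; mean ±SD.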

Assay [4] is filed under the species Canis familiaris. The experiment in a line: Maximal contractile response obtained with the agonist (expressed as a percentage of the maximal contraction to phenylephrine in the dog saphenous vein). It counts as functional, Canis lupus familiaris. The method in brief: as §1
The target in assay [5] is T1, Adrenergic receptor alpha (Rattus norvegicus). Kind of assay: Alpha adrenergic activity was evaluated as maximal pressure response caused by agonist, expressed in mmHg (the maximum obtained with phenylephrine is 150 mmHg). It is filed as functional.
The species entered for assay [6] is Canis familiaris. Kind of assay: Effective concentration for the agonist in the isolated blood vessel using in vitro saphenous vein. The settings on record: Canis lupus familiaris. It counts as functional. In outline: as §1
The species named for assay [7] is Canis familiaris. Kind of assay: Effective concentration for the agonist in the isolated blood vessel using in vitro femoral artery. It is filed as functional. The settings on record: Canis lupus familiaris. The method in brief: as §1
A short description of assay [8]: Ratio of C20 obtained in the absence or presence of [C20 ( 0.1 mg of prazosin ) / C20 (control)]. It counts as functional. In outline:
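Pithed rats pretreated with tertatolol (100 mg/kg), then 10 min later with prazosin (100 µg/kg). Cumulative iv agonist doses given another 10 min later at 20 s intervals. Arterial pressure recorded, C20 (dose giving +20 mmHg) determined. Ratio calculated as C20(prazosin)/C20(control); 3–6 determinations.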

The target in assay [9] is T2, Adrenergic receptor alpha-1 (Rattus norvegicus, UniProt P15823+P23944+P43140).
T2 sequence (P15823 whole entry): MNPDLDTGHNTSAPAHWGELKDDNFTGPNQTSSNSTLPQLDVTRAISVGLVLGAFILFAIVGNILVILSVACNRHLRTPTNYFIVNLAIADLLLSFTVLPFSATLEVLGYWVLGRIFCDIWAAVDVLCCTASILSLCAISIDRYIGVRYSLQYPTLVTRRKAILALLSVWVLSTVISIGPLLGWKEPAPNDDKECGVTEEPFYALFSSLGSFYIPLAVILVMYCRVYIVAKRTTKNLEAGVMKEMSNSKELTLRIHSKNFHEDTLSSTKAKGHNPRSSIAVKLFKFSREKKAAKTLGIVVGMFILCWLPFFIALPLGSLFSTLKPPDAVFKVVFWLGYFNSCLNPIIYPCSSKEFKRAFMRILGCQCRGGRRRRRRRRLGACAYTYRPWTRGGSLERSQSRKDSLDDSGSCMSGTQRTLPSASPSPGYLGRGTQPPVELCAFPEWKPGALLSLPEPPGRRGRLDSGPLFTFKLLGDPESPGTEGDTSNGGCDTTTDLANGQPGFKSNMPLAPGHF
T2 sequence (P23944 whole entry): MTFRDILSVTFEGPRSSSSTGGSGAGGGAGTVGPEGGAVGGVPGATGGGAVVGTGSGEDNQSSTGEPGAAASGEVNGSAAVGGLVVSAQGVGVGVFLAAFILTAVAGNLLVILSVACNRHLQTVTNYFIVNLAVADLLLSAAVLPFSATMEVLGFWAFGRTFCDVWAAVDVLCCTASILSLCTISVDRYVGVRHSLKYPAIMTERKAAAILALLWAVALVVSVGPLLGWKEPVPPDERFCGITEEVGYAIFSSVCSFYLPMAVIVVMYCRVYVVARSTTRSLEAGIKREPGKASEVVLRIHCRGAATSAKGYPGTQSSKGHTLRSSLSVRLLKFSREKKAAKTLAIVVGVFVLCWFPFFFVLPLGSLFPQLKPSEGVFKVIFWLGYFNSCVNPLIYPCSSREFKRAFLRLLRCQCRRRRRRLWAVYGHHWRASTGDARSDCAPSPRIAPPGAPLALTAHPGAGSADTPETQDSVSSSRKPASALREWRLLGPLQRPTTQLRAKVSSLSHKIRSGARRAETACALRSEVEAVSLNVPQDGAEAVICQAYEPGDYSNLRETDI
T2 sequence (P43140 whole entry): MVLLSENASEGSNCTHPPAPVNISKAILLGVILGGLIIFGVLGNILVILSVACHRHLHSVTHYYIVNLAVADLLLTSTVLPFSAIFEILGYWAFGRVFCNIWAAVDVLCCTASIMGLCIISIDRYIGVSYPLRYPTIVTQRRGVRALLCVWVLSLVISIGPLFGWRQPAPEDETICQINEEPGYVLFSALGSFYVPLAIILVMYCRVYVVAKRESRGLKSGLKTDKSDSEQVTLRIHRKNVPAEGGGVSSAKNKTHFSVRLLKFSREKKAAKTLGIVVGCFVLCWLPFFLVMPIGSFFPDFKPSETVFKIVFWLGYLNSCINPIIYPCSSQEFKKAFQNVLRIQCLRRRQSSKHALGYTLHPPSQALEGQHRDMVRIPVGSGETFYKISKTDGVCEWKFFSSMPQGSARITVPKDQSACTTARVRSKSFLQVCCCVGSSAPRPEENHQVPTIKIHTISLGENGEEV
Kind of assay: Displacement of [3H]prazosin from rat cortex Alpha-1 adrenergic receptor. In outline: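 Rat cortex membranes labelled with [3H]prazosin (0.3 nM), nonspecific binding with prazosin (10 µM). Nine drug concentrations spanning 3 log units, IC50 by log-probit analysis. Ki by Cheng–Prusoff using Kd from Scatchard saturation. At least three independent experiments in duplicate.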
Background: Loss of bound radioactivity is the signal in a displacement assay; it reports binding, not function.

As to `COc1cc2c(cc1O)CCC1(CN=CN1)C2` (stereo not given), the C20 in [1] was 1.2 µg/kg. In addition, the Ratio in [2] is 2.8; in assay [8], 9.2. Besides, the Emax is given as 69 in assay [3] and 97 in assay [4]. This compound also gave a Max in [5] of 134 mmHg. In addition, the EC50 in [6] stood at 19000 nM; in assay [7] it was 1400 nM.

Take `COc1cc(C)cc2c1CCC1(CN=CN1)C2` (stereo not given): the C20 in assay [1] was found to be 10 µg/kg. Also, the figures for the Ratio in assay [2] and in assay [8] were 1 and 1.6, respectively. Moreover, the Emax stood at 60 in assay [3] and 81 in assay [4]. In assay [5], the Max worked out at 136 mmHg. The EC50 in assay [6] was 3900 nM; in assay [7], 800 nM. This compound also showed an inhibition constant Ki in assay [9] of 600 nM.

`NC1=NC2(CCc3ccccc3C2)CN1` (stereo not given) yielded a C20 in assay [1] of 57 µg/kg. The Ratio in [2] came to 26; in [8] it was 2.5. Moreover, the Emax in assay [3] is 2; in assay [4] it was 36. For the same compound, the Max in [5] turned out to be 53 mmHg. The half-maximal effective concentration (EC50) in assay [6] was found to be 52000 nM; in assay [7], 50000 nM.

With `COc1ccc(OC)c2c1CCC1(CN=CN1)C2` (stereo not given), the C20 in [1] amounted to 0.05 µg/kg. Moreover, the Ratio in assay [2] worked out at 2; in assay [8], 21. Besides, the Emax in assay [3] is 77; in assay [4], 106. Besides, the Max in [5] is 128 mmHg. Also, the figures for the EC50 in assay [6] and in [7] were 300 nM and 120 nM, respectively. In addition, in assay [9], the Ki turned out to be 2000 nM.

As for `COc1ccc(SC)c2c1C[C@@H]1[C@@H](C2)OCCN1C`, in assay [1], the C20 was 23 µg/kg. Further, the Ratio in assay [2] was 2.4; in [8], 5.1. Further, the Emax in [3] came out at 28; in [4], 38. In [5], the Max was found to be 123 mmHg. The EC50 in assay [6] is 23 nM; in assay [7] it was 38000 nM.

As to `COc1cccc2c1CC1(CC2)CN=CN1` (stereo not given), in assay [1], the C20 came to 0.64 µg/kg. The Ratio in assay [2] was found to be 4.6; in assay [8], 2. In addition, the results for the Emax in assay [3] and in [4] were 97 and 100, respectively. Besides, in assay [5], the Max is 139 mmHg. The EC50 in [6] is 500 nM; in assay [7], 7200 nM. The compound further had a Ki in [9] of 16000 nM.

For the compound `COc1ccc(SC)c2c1CC1(CC2)CN=CN1` (stereo not given), in assay [1], the C20 came to 0.003 µg/kg. The figures for the Ratio in [2] and in [8] were 45 and 75, respectively. Further, the Emax in assay [3] amounted to 96; in assay [4], 98. In addition, in assay [5], the Max is 136 mmHg. For the same compound, the EC50 in assay [6] was found to be 180 nM; in assay [7], 290 nM. Further, the Ki in [9] is 600 nM.

In assay [1], `Clc1cccc2c1CC1(CC2)CN=CN1` (stereo not given) had a C20 of 0.3 µg/kg. Moreover, the Ratio in assay [2] worked out at 4.7; in assay [8], 1.9. Moreover, the Emax in assay [3] worked out at 83; in [4], 95. Further, in [5], the Max came to 133 mmHg. Besides, the figures for the EC50 in assay [6] and in assay [7] were 240 nM and 1600 nM, respectively.

With `Cc1ccc(C)c2c1CCC1(CN=CN1)C2` (stereo not given), in assay [1], the C20 came out at 0.5 µg/kg. Moreover, the Ratio in assay [2] came to 4.8; in assay [8] it was 2.1. Further, the Emax turned out to be 67 in [3] and 84 in assay [4]. In [5], this compound came in with a Max of 140 mmHg. The values for the EC50 in assay [6] and in assay [7] were 2400 nM and 3000 nM, respectively.

In assay [1], `Cc1ccc2c(c1)CCC1(CN=CN1)C2` (stereo not given) yielded a C20 of 5.4 µg/kg. Besides, the Ratio in assay [2] worked out at 6.1; in assay [8], 1.3. For the same compound, the Emax in assay [3] is recorded as 12; in assay [4] it was 44. In addition, the Max in assay [5] was 114 mmHg. In addition, the EC50 was 2100 nM in assay [6] and 14000 nM in assay [7].

In turn, `CCOc1ccc(OCC)c2c1CCC1(CN=CN1)C2` (stereo not given) displayed a C20 in assay [1] of 0.6 µg/kg. Further, the Ratio in assay [2] came out at 7.7; in assay [8], 24. Besides, the values for the Emax in [3] and in [4] were 55 and 68, respectively. Moreover, the Max in [5] was 157 mmHg. Besides, the 50% effective concentration (EC50) came out at 2700 nM in [6] and 850 nM in [7].

Compound `COc1ccc2c(c1OC)CCC1(CN=CN1)C2` (stereo not given) returned a C20 in assay [1] of 142 µg/kg. Besides, the Ratio in assay [2] was found to be 2.4; in assay [8], 2.9. Further, the Emax was determined as 21 in assay [3] and 67 in assay [4]. Moreover, the Max in assay [5] is 107 mmHg. In addition, the concentration giving a half-maximal response (EC50) stood at 52000 nM in assay [6] and 50000 nM in [7].

In the case of `Oc1cccc2c1CC1(CC2)CN=CN1` (stereo not given), the C20 in [1] is 4.3 µg/kg. The values for the Ratio in assay [2] and in assay [8] were 12 and 0.9, respectively. The figures for the Emax in assay [3] and in assay [4] were 22 and 66, respectively. Also, in assay [5], the Max worked out at 119 mmHg. The results for the EC50 in assay [6] and in assay [7] were 10000 nM and 39000 nM, respectively.

As to `COc1cccc2c1CCC1(CN=CN1)C2` (stereo not given), the C20 in assay [1] is 0.85 µg/kg. In addition, the Ratio in assay [2] was 4.7; in [8], 5.4. The Emax in assay [3] was 93; in assay [4], 101. In [5], this compound gave a Max of 139 mmHg. Moreover, the EC50 amounted to 800 nM in assay [6] and 2000 nM in assay [7]. The compound also gave a Ki in [9] of 3400 nM.

As for `COc1cc2c(c(OC)c1)CCC1(CN=CN1)C2` (stereo not given), the C20 in assay [1] came to 7.9 µg/kg. For the same compound, the Ratio in [2] stood at 2.6; in [8], 2.9. Also, the Emax in assay [3] stood at 25; in [4], 44. Further, in [5], the Max is 109 mmHg. The results for the EC50 in [6] and in assay [7] were 7300 nM and 700 nM, respectively.

By EC50 is commonly meant the concentration at which the effect is half-maximal. Usually Ki stands for a dissociation constant, usually derived from enzyme kinetics or from competition with a known ligand. Read a high Ki as weaker binding.
